Data taken from ChEMBL document CHEMBL3785060, “Nitric Oxide Inhibitory Activity and Absolute Configurations of Arylalkenyl α,β-Unsaturated δ/γ-Lactones from Cryptocarya concinna” (J Nat Prod, 2016).

Columns and labels:
RAW264.7 = assay: Antiinflammatory activity in mouse RAW264.7 cells assessed as inhibition of LPS-induced nitric oxide production after 18 hrs by Griess assay; format: functional, cell-based; details: RAW264.7, 18 h
Method in brief: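 LPS-stimulated RAW 264.7 macrophages. Cell viability was first checked by MTT at concentrations up to 100 μM, so that NO inhibition could be separated from cytotoxicity. N-monomethyl-L-arginine served as positive control. Each experiment was run in triplicate. IC50 is given as mean ± SD of three independent experiments.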

[1] = Cytotoxicity against mouse RAW264.7 cells assessed as cell survival up to 100 uM by MTT assay; format: cell-based; details: read-out: Survival
Method in brief: (§1)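 RAW 264.7 macrophages were screened by MTT before the LPS-induced NO assay to rule out cytotoxicity. Concentrations went up to 100 μM, including 50 μM, and the read-out was percent cell survival. All experiments were run in triplicate.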

[2] = Cytotoxicity against mouse RAW264.7 cells assessed as cell survival at 50 uM by MTT assay; format: cell-based; details: read-out: Survival; method in brief: as §1

Row | Compound | IC50 (RAW264.7) [µM] | viability [1] [%] | viability at 50 µM [2] [%]
1 | O=C1C=CC[C@H](C[C@@H]2C[C@H](O)C[C@H](/C=C/c3ccccc3)O2)O1 | 4.2 | > 90 | 
2 | CC(=O)O[C@H](C[C@@H](O)C[C@H](O)/C=C/c1ccccc1)C[C@@H]1OC(=O)C=C[C@@H]1O | 27.6 | > 90 | 
3 | CC(=O)O[C@@H](C/C=C1/C=CC(=O)O1)C[C@@H](O)C[C@H](O)/C=C/c1ccccc1 | 3.4 | > 90 | 
4 | CC(=O)O[C@H](C[C@@H](O)C[C@H](O)/C=C/c1ccccc1)C[C@H]1CC=CC(=O)O1 | > 50 | > 90 | 
5 | CC(=O)O[C@H](C[C@@H](O)C/C=C1/C=CC(=O)O1)C[C@H](O)/C=C/c1ccccc1 | 7.5 | > 90 | 
6 | O=C1C=CC[C@H](C[C@H](O)C[C@@H](O)C[C@H](O)/C=C/c2ccccc2)O1 | 3.2 | > 90 | 
7 | CC(=O)O[C@H](C[C@@H](O)C[C@@H]1OC(=O)C=C[C@@H]1O)C[C@H](O)/C=C/c1ccccc1 |  |  | < 15
8 | CC(=O)O[C@H](C[C@@H](O)C[C@H]1CC=CC(=O)O1)C[C@H](O)/C=C/c1ccccc1 | > 50 |  | 
9 | O=C1C=C[C@H](O)[C@H](C[C@H](O)C[C@@H](O)C[C@H](O)/C=C/c2ccccc2)O1 | 13.8 | > 90 | 
10 | CC(=O)O[C@H](C[C@H](C[C@H](O)/C=C/c1ccccc1)OC(C)=O)C[C@H]1CC=CC(=O)O1 | > 50 |  | 
11 | CNC(=N)NCCC[C@H](N)C(=O)O [TILARGININE] | 45 |  | 
